Measurements: ChEMBL document CHEMBL4765226, “Identification of a Human Toll-Like Receptor (TLR) 8-Specific Agonist and a Functional Pan-TLR Inhibitor in 2-Aminoimidazoles” (J Med Chem, 2016)
Calls of active or inactive are those of the source. The rule behind the calls is not given here.

Experiments:
Format in all cases: cell-based
[1] = biological target: T1, Toll-like receptor 9 (Homo sapiens) (UniProt Q9NR96); assay: Agonist activity at human TLR9 stably expressed in HEK293 cells cotransfected with secreted alkaline phosphatase assessed as induction of NFkappaB activation by quanti-blue SEAP reporter gene based spectrophotometric method
T1 sequence (whole entry): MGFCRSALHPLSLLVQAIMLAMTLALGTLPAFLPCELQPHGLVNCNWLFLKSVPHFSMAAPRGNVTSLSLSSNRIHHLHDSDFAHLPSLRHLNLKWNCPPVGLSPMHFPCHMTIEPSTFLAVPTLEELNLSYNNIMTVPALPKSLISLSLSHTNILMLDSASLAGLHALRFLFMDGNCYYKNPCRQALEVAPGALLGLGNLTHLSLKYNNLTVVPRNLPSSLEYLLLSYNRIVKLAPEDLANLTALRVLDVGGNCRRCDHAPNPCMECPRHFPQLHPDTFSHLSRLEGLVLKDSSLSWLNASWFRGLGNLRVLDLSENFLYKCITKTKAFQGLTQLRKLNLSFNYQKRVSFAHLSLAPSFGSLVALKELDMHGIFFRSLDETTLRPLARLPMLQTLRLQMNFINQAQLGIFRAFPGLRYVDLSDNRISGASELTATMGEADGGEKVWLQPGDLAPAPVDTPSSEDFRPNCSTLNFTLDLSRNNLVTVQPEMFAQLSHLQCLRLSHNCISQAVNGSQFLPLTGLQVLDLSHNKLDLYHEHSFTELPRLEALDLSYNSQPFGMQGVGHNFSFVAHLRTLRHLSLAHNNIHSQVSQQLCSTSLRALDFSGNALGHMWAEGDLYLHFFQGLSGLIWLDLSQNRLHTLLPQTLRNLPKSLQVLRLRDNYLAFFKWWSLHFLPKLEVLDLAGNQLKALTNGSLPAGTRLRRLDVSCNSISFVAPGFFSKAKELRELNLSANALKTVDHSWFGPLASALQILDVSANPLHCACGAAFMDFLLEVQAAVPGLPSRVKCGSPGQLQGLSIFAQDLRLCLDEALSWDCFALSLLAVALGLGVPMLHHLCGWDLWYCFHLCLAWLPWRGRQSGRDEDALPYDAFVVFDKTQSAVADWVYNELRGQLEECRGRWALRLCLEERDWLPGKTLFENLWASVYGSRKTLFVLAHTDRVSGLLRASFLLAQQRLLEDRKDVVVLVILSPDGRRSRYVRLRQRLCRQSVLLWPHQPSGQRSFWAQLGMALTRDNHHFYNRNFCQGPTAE
Summary of the method: (§1)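 HEK293 cells stably co-transfected with the matching human TLR (2, 3, 4, 5, 7, 8 or 9) and NF-κB/AP-1-driven secreted alkaline phosphatase were kept in selection medium. About 10^5 cells/ml were incubated with graded concentrations of stimulus. sAP was read at 620 nm with a chromogen in detection medium. EC50 came from four-parameter logistic fits on quadruplicates.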

[2] = biological target: T2, Toll-like receptor 7 (Homo sapiens) (UniProt Q9NYK1); assay: Agonist activity at human TLR7 stably expressed in HEK293 cells cotransfected with secreted alkaline phosphatase assessed as induction of NFkappaB activation by quanti-blue SEAP reporter gene based spectrophotometric method; summary of the method: as §1
T2 sequence (whole entry): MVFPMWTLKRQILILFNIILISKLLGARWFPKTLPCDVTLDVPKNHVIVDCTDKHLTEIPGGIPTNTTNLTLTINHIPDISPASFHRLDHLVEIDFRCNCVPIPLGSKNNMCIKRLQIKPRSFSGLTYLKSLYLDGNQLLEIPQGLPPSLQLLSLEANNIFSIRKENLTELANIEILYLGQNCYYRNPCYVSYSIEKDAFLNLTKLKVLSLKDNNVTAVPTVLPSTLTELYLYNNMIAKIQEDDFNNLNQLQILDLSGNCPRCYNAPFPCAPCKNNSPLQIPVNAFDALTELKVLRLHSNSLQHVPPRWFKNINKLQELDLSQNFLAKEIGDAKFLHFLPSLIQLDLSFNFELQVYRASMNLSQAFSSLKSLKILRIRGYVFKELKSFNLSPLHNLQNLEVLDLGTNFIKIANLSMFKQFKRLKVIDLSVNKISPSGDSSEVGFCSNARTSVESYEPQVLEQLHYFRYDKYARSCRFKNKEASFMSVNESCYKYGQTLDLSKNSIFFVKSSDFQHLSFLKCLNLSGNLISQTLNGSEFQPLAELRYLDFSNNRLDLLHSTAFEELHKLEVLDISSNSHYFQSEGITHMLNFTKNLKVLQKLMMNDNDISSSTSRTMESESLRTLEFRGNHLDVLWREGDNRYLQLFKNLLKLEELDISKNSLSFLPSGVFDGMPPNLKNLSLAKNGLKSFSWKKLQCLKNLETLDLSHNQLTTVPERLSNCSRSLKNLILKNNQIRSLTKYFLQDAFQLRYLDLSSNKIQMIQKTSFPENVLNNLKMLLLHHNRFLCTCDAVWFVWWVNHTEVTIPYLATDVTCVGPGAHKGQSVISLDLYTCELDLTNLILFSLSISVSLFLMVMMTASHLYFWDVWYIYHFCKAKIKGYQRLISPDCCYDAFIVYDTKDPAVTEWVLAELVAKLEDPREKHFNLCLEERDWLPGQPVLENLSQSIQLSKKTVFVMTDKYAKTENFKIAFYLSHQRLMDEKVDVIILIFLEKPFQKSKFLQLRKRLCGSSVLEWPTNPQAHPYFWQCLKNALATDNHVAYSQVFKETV

Toll-like receptor 2 = Toll-like receptor 2 (Homo sapiens, UniProt O60603); assay: Agonist activity at human TLR2 stably expressed in HEK293 cells cotransfected with secreted alkaline phosphatase assessed as induction of NFkappaB activation by quanti-blue SEAP reporter gene based spectrophotometric method; summary of the method: as §1
Toll-like receptor 4 = Toll-like receptor 4 (Homo sapiens, UniProt O00206); assay: Agonist activity at human TLR4 stably expressed in HEK293 cells cotransfected with secreted alkaline phosphatase assessed as induction of NFkappaB activation by quanti-blue SEAP reporter gene based spectrophotometric method; summary of the method: as §1
Sequence of Toll-like receptor 4 (O00206 whole entry): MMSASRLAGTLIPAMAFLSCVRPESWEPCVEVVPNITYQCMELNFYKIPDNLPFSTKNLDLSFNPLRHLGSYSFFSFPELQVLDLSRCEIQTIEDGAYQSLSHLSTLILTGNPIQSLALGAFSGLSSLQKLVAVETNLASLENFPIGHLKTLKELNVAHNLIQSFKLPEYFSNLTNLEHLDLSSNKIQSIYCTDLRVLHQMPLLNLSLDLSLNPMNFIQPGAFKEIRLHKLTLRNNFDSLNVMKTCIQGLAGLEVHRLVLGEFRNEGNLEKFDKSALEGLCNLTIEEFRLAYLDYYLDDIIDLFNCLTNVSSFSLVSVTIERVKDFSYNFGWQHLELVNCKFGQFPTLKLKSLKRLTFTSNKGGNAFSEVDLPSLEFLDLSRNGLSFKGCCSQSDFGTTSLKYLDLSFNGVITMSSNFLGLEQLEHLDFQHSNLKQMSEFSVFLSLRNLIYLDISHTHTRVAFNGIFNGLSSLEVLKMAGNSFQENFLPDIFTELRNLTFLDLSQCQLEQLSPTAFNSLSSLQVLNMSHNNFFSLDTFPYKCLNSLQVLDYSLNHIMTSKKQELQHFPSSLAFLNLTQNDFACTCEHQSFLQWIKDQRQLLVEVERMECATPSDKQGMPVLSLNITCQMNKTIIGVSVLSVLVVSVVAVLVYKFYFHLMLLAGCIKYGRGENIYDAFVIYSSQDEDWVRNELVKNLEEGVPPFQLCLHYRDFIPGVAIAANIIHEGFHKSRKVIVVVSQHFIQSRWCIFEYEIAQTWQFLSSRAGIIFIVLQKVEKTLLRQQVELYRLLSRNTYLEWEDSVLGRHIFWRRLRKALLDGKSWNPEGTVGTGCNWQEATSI

Sequence of Toll-like receptor 2 (O60603 whole entry): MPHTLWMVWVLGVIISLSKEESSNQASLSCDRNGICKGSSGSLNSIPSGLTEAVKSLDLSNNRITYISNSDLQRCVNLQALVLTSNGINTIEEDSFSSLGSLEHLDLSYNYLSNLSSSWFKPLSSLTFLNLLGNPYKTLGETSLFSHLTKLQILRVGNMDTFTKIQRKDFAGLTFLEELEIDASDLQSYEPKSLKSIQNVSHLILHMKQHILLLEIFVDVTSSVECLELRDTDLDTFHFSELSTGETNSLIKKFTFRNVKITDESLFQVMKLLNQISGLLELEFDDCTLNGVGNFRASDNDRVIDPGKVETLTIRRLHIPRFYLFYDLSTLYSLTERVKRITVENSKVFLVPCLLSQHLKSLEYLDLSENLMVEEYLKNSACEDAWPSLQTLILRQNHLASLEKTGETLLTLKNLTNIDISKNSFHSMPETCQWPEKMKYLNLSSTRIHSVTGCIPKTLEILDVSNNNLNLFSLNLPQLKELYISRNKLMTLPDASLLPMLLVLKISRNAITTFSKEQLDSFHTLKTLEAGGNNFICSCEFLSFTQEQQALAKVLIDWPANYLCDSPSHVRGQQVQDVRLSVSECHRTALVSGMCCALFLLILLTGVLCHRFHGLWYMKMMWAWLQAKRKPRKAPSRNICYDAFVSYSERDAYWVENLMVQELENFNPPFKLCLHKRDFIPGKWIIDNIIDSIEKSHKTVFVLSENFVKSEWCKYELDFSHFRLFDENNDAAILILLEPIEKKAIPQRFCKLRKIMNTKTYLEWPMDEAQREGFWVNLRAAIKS

Activity [1]	Activity [2]	Activity (Toll-like receptor 2)	Activity (Toll-like receptor 4)	SMILES
inactive	inactive	inactive	inactive	CCCCCn1cc(-c2ccccc2C)nc1N
inactive	inactive	inactive	inactive	CCCCCn1c(-c2ccccc2)cnc1N.Cl
inactive	inactive	inactive	inactive	CCCCCn1cc(Cc2ccccc2)nc1N
inactive	inactive	inactive	inactive	CCCCCn1cc(-c2ccc(-c3ccccc3)cc2)nc1N
inactive	inactive	inactive	inactive	CCCCCn1cc(-c2ccccc2OCc2ccccc2)nc1N.Cl
inactive	inactive	inactive	inactive	CCCCCn1cc(-c2ccccc2)nc1N
inactive	inactive	inactive	inactive	CCCCCn1cc(-c2ccc(N)cc2)nc1N
inactive	inactive	inactive	inactive	CCCCCn1cc(-c2ccccc2OC)nc1N
inactive	inactive	inactive	inactive	CCCCCn1cc(-c2ccccc2O)nc1N
inactive	inactive	inactive	inactive	CCCCCn1cc(-c2ccccc2Cl)nc1N
inactive	inactive	inactive	inactive	CCCCCn1cc(-c2cccc(F)c2)nc1N
inactive	inactive	inactive	inactive	CCCCCn1cc(-c2ccc(C)cc2)nc1N
inactive	inactive	inactive	inactive	CCCCCn1cc(-c2ccc(Cl)cc2)nc1N
inactive	inactive	inactive	inactive	CCCCCn1cc(-c2ccccc2F)nc1N
inactive	inactive	inactive	inactive	CCCCCn1c(N)nc(-c2ccccc2)c1-c1ccccc1
inactive	inactive	inactive	inactive	CCCCCn1cc(-c2cccc(Cl)c2)nc1N
inactive	inactive	inactive	inactive	CCCCCn1cc(-c2ccc(F)cc2)nc1N
inactive	inactive	inactive	inactive	CCCCCn1cc(CCc2ccccc2)nc1N
inactive	inactive	inactive	inactive	CCCCCn1cc(-c2ccccc2CO)nc1N
inactive	inactive	inactive	inactive	CCCCCn1cc(-c2cccc3ccccc23)nc1N

More lines, now with the values behind:

SMILES	Activity [1]	Activity [2]	Activity (Toll-like receptor 2)	Activity (Toll-like receptor 4)
CCCCCn1cc(-c2cccc(C(F)(F)F)c2)nc1N	inactive	inactive	inactive	inactive
CCCCCn1cc(-c2ccc(F)cc2C)nc1N	inactive	inactive	inactive	inactive
CCCCCn1cc(-c2ccc(C(=O)OC)cc2)nc1N	inactive	inactive	inactive	inactive
CCCCCn1cc(-c2c(C)cccc2C)nc1N	inactive	inactive	inactive	inactive
CCCCCn1cc(-c2ccc(OC)cc2)nc1N	inactive	inactive	inactive	inactive
CCCCCn1cc(-c2cc(C)ccc2C)nc1N	inactive	inactive	inactive	inactive
CCCCCn1cc(-c2cc(OC)c(OC)c(OC)c2)nc1N	inactive	inactive	inactive	inactive
CCCCCn1cc(-c2ccc(C(N)=O)cc2)nc1N	inactive	inactive	inactive	inactive
CCCCCn1cc(-c2cccc(OC)c2)nc1N	inactive	inactive	inactive	inactive
CCCCCn1cc(-c2cccc(C)c2OC)nc1N	inactive	inactive	inactive	inactive
CCCCCn1cc(-c2cccc(OC)c2OC)nc1N	inactive	inactive	inactive	inactive
CCCCCn1ccnc1N	inactive	inactive	inactive	inactive
CCCCCn1cc(-c2ccc(OC)cc2C)nc1N	inactive	inactive	inactive	inactive
CCCCCn1cc(-c2ccc(C)cc2C)nc1N	inactive	inactive	inactive	inactive
CCCCCn1cc(-c2c(C)noc2C)nc1N	inactive	inactive	inactive	inactive
CCCCCn1cc(-c2cccc(C)c2C)nc1N	inactive	inactive	inactive	inactive
